Results on 1 compound are retold here after ChEMBL document CHEMBL5096187, “Efficient Synthesis and Bioevaluation of Novel Dual Tubulin/Histone Deacetylase 3 Inhibitors as Potential Anticancer Agents” (J Med Chem, 2021).

For data set [1], the target named is T1, Protein deacetylase HDAC6 (Homo sapiens, UniProt Q9UBN7).
T1 sequence (Q9UBN7 whole entry): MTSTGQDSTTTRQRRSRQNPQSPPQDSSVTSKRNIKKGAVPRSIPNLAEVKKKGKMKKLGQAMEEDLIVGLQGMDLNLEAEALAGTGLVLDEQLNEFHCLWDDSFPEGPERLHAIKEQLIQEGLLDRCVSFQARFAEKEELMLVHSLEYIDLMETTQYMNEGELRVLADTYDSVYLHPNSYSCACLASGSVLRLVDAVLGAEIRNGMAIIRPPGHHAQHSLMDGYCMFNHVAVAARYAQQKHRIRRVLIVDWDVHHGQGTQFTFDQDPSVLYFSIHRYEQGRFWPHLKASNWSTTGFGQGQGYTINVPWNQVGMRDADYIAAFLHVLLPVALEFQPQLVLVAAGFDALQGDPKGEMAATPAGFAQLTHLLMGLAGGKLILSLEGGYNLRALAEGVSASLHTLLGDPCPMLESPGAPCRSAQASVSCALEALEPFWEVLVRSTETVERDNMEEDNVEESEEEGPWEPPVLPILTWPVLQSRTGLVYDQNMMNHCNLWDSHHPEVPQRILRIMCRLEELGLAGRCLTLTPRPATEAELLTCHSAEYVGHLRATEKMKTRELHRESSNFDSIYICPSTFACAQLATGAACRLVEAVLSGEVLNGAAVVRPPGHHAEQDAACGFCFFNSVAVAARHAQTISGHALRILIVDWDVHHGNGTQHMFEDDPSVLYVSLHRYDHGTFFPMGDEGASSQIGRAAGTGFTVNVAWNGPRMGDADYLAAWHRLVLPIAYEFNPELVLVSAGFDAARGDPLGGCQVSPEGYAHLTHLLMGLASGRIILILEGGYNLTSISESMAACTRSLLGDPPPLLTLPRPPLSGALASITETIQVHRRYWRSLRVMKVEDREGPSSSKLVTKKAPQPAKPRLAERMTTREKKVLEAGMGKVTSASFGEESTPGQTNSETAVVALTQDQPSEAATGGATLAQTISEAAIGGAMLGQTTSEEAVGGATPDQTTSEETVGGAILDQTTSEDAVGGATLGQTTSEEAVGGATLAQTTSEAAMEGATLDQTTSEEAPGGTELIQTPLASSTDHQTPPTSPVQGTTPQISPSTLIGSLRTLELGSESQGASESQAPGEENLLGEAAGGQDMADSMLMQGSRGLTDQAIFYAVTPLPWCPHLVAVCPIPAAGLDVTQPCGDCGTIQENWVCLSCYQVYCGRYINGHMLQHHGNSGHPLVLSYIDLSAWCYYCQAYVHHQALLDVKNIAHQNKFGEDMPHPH
The data set can be described thus: Inhibition of full length N-terminal GST-tagged human recombinant HDAC6 (1 to 1215 residues) expressed in Baculovirus infected Sf9 cells using Ac-Leu-Gly-Lys (Ac)-AMC as substrate pretreated for 5 mins followed by substrate addition and measured after 30 mins. A digest of the protocol: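 HDAC6 at 15 ng/well in Tris buffer pH 8.0 with MgCl2, BSA, NaCl and KCl. Ten 3-fold dilutions preincubated 5 min at room temperature, then 10 μM Ac-Leu-Gly-Lys(Ac)-AMC for 30 min at 37 °C. IC50 by normalized dose–response nonlinear fit; performed at least three times.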

The test system of data set [2] is B16-F10. The data set can be described thus: Inhibition of cell migration in mouse B16-F10 cells assessed as reduction in wound area ratio measured at 25 nM incubated for 24 hrs by wound healing assay. It is filed as functional. Set-up: scale not given: the % may be the effect or the level left. The procedure, abridged:
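Confluent B16-F10 monolayers, seeded overnight, were scratched with a pipette tip and washed to remove debris. Cells were then treated, and phase-contrast images were taken at 0 and 24 h. Migration distance or wound area measured manually against DMSO control; n = 3.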

A short description of data set [3]: Nephrotoxicity in C57BL/6 mouse assessed as effect on creatinine level in serum. It is filed as toxicity. To be noted: in vivo.
The next data set concerns the target Tubulin (Sus scrofa) (UniProt P02554+P02550). In words: Inhibition of pig brain tubulin polymerization measured after 20 mins by spectrometric method. To be noted: dose 0.8-25 µM, DDE = dose-dependent effect. The procedure, abridged:
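Tubulin purified from pig brain microtubule protein (three assembly/disassembly cycles, then phosphocellulose chromatography). Tubulin mixed with compound in PEM buffer (100 mM PIPES, 1 mM MgCl₂, 1 mM EGTA) plus 1 mM GTP and 5% glycerol. Polymerization followed at 340 nm, 37 °C. Inhibition versus vehicle at 20 min; plateau absorbance used.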

Data set [4] in a line: Hepatotoxicity in C57BL/6 mouse assessed as effect on ALT level in serum. The data set is classed as toxicity.
Data set [5] can be described thus: In vivo inhibition of HDAC in tumor of mouse B16-F10 cells xenografted in C57BL/6 mouse assessed as increase in acetylated histone-H3 expression by […] immunohistochemistry method. The data set is classed as functional. On the set-up: scale not given: the % may be the effect or the level left. The procedure, abridged:
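Tumors from the 14-day i.p. B16-F10 study were formalin-fixed and paraffin-embedded. Sections were deparaffinized, treated with 3% H2O2, and antigen-retrieved at pH 9 and 80 °C overnight. Blocked with milk, incubated with anti-Ac-H3 at 4 °C overnight, then IgG secondary and hematoxylin counterstain. Ac-H3-positive ratio quantified from images.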

Data set [6] is described as follows: Hepatotoxicity in C57BL/6 mouse assessed as effect on total bilirubin level in serum. The data set is classed as toxicity.
A further data set deals with T2, Histone deacetylase 8 (Homo sapiens, UniProt Q9BY41).
T2 sequence (Q9BY41 whole entry): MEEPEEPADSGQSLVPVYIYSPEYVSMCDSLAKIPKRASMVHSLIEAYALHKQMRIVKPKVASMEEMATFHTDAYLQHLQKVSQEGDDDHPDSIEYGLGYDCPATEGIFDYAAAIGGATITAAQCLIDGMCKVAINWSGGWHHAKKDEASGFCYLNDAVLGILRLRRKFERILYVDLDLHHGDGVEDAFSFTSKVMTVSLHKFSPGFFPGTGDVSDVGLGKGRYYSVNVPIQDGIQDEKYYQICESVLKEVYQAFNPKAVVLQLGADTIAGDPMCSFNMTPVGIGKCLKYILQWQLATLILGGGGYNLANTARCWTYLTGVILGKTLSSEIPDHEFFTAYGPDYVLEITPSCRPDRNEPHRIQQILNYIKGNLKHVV
The data set can be described thus: Inhibition of full length C-terminal his-tagged human recombinant HDAC8 ([…]) expressed in baculovirus in Sf9 insect cells using Ac-Leu-Gly-Lys (Tfa)-AMC as substrate pretreated for 5 mins followed by substrate addition and measured after 30 mins.

A short description of data set [7]: Toxicity in C57BL/6 mouse allografted with mouse B16-F10 cells assessed as body weight loss at 10 mg/kg, ip administered for 14 days. To be noted: in vivo, 336 h.
In data set [8] the test system is B16-F10. In words: Induction of apoptosis in mouse B16-F10 cells assessed as late apoptotic cells at 25 nM incubated for 48 hrs by Annexin V-FITC/PI analysis (reference value: 0.00 %). It is filed as functional.

Sequence of Tubulin (Sus scrofa) (P02550 whole entry, looked up): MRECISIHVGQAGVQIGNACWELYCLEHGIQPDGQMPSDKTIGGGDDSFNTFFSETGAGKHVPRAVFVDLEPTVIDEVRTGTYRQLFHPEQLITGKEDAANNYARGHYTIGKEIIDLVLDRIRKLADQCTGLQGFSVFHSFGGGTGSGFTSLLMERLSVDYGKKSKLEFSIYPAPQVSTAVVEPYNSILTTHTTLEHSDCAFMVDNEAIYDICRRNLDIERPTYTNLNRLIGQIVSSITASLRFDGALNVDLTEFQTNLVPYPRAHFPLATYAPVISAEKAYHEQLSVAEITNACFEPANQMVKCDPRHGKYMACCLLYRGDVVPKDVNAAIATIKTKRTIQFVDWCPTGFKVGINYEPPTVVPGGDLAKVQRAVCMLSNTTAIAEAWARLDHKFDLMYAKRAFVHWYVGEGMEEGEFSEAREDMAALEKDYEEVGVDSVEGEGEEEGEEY
Sequence of Tubulin (Sus scrofa) (P02554 whole entry, looked up): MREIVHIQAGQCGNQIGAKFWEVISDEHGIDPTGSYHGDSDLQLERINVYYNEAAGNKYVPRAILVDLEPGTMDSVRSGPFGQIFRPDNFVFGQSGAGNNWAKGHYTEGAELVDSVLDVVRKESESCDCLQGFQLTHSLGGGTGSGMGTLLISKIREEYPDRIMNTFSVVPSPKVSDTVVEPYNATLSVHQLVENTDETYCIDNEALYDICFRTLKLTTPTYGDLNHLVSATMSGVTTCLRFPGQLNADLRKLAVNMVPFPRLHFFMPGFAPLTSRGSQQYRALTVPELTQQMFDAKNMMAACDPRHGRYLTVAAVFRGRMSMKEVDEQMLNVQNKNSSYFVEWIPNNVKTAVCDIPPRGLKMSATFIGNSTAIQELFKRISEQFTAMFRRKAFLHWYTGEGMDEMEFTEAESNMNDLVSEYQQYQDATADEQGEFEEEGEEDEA

Regarding `COc1cc(C(=O)c2csc(-c3ccc(NC(=O)CCCC(=O)Nc4ccccc4N)cc3)n2)cc(OC)c1OC`, the figures for the IC50 (in data set [1]; at Histone deacetylase 8) were 31 µM and 11.6 µM, respectively. Further, the Activity with B16-F10 [2] is 27.32%; in [3], “Non-Toxic”; in data set [4] it was “Non-Toxic”; in [5], 36.7%; in data set [6] it was “Non-Toxic”; in [7] it was “Non-Toxic”. Further, the Activity in the data set with B16-F10 [8] turned out to be 0%. Further, the inhibition entry on Tubulin (Sus scrofa) is “Dde”.

One may read the IC50 as the concentration needed to halve the response being measured.
